Compounds with a hit are over-represented: about 5.9% of the library has one in this group of screens.
Pf Dd2 growth = blocks growth of Plasmodium falciparum Dd2 parasites | P. falciparum Dd2 growth, SYBR Green, 72 h; active compounds read low | AID 1159554 | 94,000 tested, 2.3% active | activity change, % at 10 µM; in the data active means activity change below about -80%; inconclusive means no clear call, values can overlap the other calls
KDM4C inh = inhibitors of human demethylase GASC-1 KDM4C; AID 720574; inhibition, % at 12.5 µM; Q9H3R0; GST-KDM4C 2-372, H3K9me3 peptide, LANCE TR-FRET; 96,000 tested, 0.15% active;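 active means mean replicate inhibition above about 25%, with at least 55% of replicates also reaching it, limit read from the data, passing the limit was not always enough; inconclusive means only one of those two conditions met; inactive means neither condition met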
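reagent = H3K9me3 peptide substrate, Fe(II), 2-oxoglutarate | system = GST-tagged GASC-1 (JMJD2C) catalytic fragment, aa 2-372 | amount = enzyme final amount 10 nM | read-out = Fall in 671/618 emission ratio as inhibition | medium = HEPES buffer, pH 7.5, plus ascorbate | schedule = 30 min reaction, 60 min detection, RT | measured by = LANCE TR-FRET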
IDH1 mut inh = inhibitors of human IDH1 R132H. inhibition, % at 10 µM. AID 624101. 70,000 tested, 0.18% active. IDH1 R132H reductase, diaphorase/resazurin fluorescence, 60 min; in the data active means inhibition above about 34%; inconclusive means no clear call, values can overlap the other calls; inactive means below about 11%;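 further: 0% = DMSO and 100% = no enzyme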
Target sequence (O75874 whole entry R132H): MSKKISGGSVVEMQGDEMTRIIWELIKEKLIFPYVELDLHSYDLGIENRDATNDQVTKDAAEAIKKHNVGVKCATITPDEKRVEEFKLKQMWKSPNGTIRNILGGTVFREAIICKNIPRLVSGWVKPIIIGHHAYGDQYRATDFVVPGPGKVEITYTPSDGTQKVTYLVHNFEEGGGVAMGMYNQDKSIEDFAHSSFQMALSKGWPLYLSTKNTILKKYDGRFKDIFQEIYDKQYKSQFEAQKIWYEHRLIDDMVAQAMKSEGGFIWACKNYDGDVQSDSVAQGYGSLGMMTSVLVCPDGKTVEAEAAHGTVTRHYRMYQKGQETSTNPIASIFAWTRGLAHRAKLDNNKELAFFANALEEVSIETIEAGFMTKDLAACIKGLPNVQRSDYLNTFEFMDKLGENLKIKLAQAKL
T cruzi growth-1 = inhibitors of T. cruzi proliferation; T. cruzi beta-gal in NIH3T3, GalScreen luminescence, 90 h; AID 624255; 77,000 tested, 5.9% active; inhibition, % at 8.34 µM;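 active means mean inhibition above about 93%, with at least 55% of replicates each passing it, limit read from the data, passing the limit was not always enough; inconclusive means only one of those two conditions holds; inactive means neither condition holds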
T cruzi growth-2 = Trypanosoma cruzi proliferation inhibition; shares compounds with T cruzi growth-1; T. cruzi beta-gal in NIH3T3, GalScreen luminescence, 90 h; inhibition, % at 8.35 µM; 5,600 tested, 72% active; AID 651739;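 active means mean replicate inhibition above about 95% and at least 55% of replicates individually reaching it, limit read from the data; inconclusive means only one of the two criteria is met; inactive means neither criterion is met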
T cruzi growth-3 = inhibitors of T. cruzi proliferation; shares compounds with T cruzi growth-1; T. cruzi beta-gal in NIH3T3, GalScreen luminescence, 90 h; inhibition, % at 2.09 µM; 5,600 tested, 21% active; AID 651740;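 active means mean inhibition above about 95%, with at least 55% of replicates also reaching it, limit read from the data; inconclusive means meets just one of the two conditions; inactive means meets neither condition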;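 further: plate controls were neutral control median for no effect and positive control median for full effect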
NIH3T3 tox = NIH/3T3 (mouse) viability loss | cytotoxicity (signal decrease), % at 8.35 µM | NIH/3T3 viability, CellTiter-Glo ATP luminescence, 90 h | shares compounds with T cruzi growth-1 | 5,600 tested, 14% active;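 active means mean signal decrease across replicates above about 35% based on untreated-well scatter, with enough replicates individually passing, limit read from the data; inconclusive means no rule stated though some were filed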;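 further: 0% = median of neutral control wells and 100% = median of positive control wells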
3T3 cytotox 2 = NIH/3T3 (mouse) viability loss | inhibition, % at 24.9 µM | 5,600 tested, 56% active | shares compounds with T cruzi growth-1 | NIH/3T3 viability, CellTiter-Glo ATP luminescence, 90 h;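 active means mean loss of cell viability signal at or above a set limit, and enough replicates individually reaching it; inconclusive means meets only the mean limit or only the replicate share; inactive means meets neither condition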;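 further: 0% = median of neutral control wells and 100% = median of positive control wells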
Active calls of the source: *; ? = inconclusive; . = not tested or not shown.

SMILES | Pf Dd2 growth | KDM4C inh | IDH1 mut inh | T cruzi growth-1 | T cruzi growth-2 | T cruzi growth-3 | NIH3T3 tox | 3T3 cytotox 2
C[C@@H]1CN([C@@H](C)CO)S(=O)(=O)c2ccc(C#CC3CC3)cc2O[C@@H]1CN(C)C(=O)C1CCCCC1 | -16 | -1 | . | 100* | 105* | 88 | 14 | 20
C[C@@H]1CN([C@@H](C)CO)S(=O)(=O)c2ccc(-c3ccncc3)cc2O[C@H]1CN(C)Cc1cncnc1 | 6 | 0 | 0 | 108* | 104* | 104* | 3 | 45*
OC[C@@H]1[C@H](c2ccc(-c3ccc(F)cc3)cc2)[C@@H]2CN(CCC(F)(F)F)CCCCN12 | 2 | -1 | . | ? | 105* | 95 | 40* | 105*
O=C(C[C@H]1CC[C@H]2[C@@H](COC[C@H](O)CN2Cc2cc(F)ccc2F)O1)NCc1ccc(Cl)cc1 | -50 | 1 | . | ? | 40 | 11 | 3 | 17
O=C1CN(S(=O)(=O)Cc2ccccc2)C[C@H]2[C@@H](c3ccc(C#Cc4cccc(F)c4)cc3)[C@@H](CO)N12 | -23 | -2 | . | . | . | . | . | .
COc1ccc(S(=O)(=O)N(C)C[C@@H]2Oc3c(NC(=O)Nc4cccc5ccccc45)cccc3C(=O)N([C@H](C)CO)C[C@@H]2C)cc1 | -92* | 11 | -1 | 126* | ? | 65 | 33 | 30*
O=S(=O)(c1ccccc1F)N1CC[C@@H]2[C@@H](CO)Nc3ccc(-c4ccccc4F)cc3[C@@H]21 | -12 | 0 | . | 53 | . | . | . | .
CCOc1ccc(NC(=S)Nc2sc3c(c2C(=O)OC)CCC3)c([N+](=O)[O-])c1 | . | . | 0 | . | . | . | . | .
Cc1ccccc1-c1ccc2c(c1)O[C@H](CN(C)Cc1ccncc1)[C@H](C)CN([C@H](C)CO)S2(=O)=O | -44 | 2 | 17 | 89 | . | . | . | .
C[C@H](CO)N1C[C@H](C)[C@H](CN(C)Cc2ccncc2)Oc2ncc(/C=C/c3ccccc3)cc2C1=O | -14 | 0 | 0 | 61 | . | . | . | .
C[C@H]1CN([C@@H](C)CO)S(=O)(=O)c2ccc(C3=CCCC3)cc2O[C@@H]1CN(C)S(=O)(=O)c1ccc(F)cc1 | -42 | 1 | . | 123* | 97* | 101* | 45* | 10
CO[C@@H]1CC[C@@H]2CCOc3c(C#N)cccc3C(=O)N(C)CCCC(=O)N(C)C[C@@H]1O2 | 21 | 0 | 0 | 40 | . | . | . | .
COc1cccc(-c2ccc3c(c2)O[C@@H](CN(C)C(=O)C2CC2)[C@@H](C)CN([C@H](C)CO)S3(=O)=O)c1 | -45 | -1 | . | 105* | 82 | 21 | -7 | 63*
COc1ccccc1NC(=O)N1CCCCN2[C@@H](CO)[C@@H](c3ccc(C#CC4CCCC4)cc3)[C@@H]2C1 | -64 | -1 | . | -3 | . | . | . | .
C[C@@H]1CN([C@H](C)CO)S(=O)(=O)c2ccc(/C=C/c3ccccc3)cc2O[C@@H]1CN(C)Cc1cccnc1 | -33 | -2 | 0 | 128* | 91 | 91 | 83* | 96*
C[C@@H]1CN([C@H](C)CO)C(=O)c2cccc(NC(=O)c3nc4ccccc4s3)c2O[C@H]1CN(C)C(=O)Nc1ccc(C(F)(F)F)cc1 | -86* | -1 | -1 | 93* | ? | ? | 19 | 50*
OC[C@@H]1[C@@H](c2ccc(-c3ccccc3F)cc2)[C@@H]2CN(Cc3cccnc3)CCCCN12 | -13 | 5 | . | 85 | . | . | . | .
Cc1ccc(S(=O)(=O)N(C)C[C@@H]2Oc3ccc(NC(=O)NC(C)C)cc3CC(=O)N([C@H](C)CO)C[C@H]2C)cc1 | -26 | 1 | -1 | 21 | . | . | . | .
C[C@@H]1CCCCO[C@@H](CN(C)C(=O)C2CCCCC2)[C@@H](C)CN([C@@H](C)CO)C(=O)c2cc(NC(=O)Nc3cccc4ccccc34)ccc2O1 | -89* | 1 | . | 110* | 106* | 65 | -9 | -27
C[C@@H]1CCCCO[C@H](CN(C)Cc2ccc(C(F)(F)F)cc2)[C@H](C)CN([C@H](C)CO)C(=O)c2cc(NS(=O)(=O)c3cccs3)ccc2O1 | -39 | -1 | . | 101* | 99* | 117* | 25 | 105*
C[C@@H]1CN([C@H](C)CO)S(=O)(=O)c2ccc(C3=CCCCC3)cc2O[C@@H]1CN(C)S(=O)(=O)c1ccc(F)cc1 | -55 | 0 | . | 119* | 101* | 107* | 16 | 61*
O=C(C[C@@H]1C[C@H]2c3cc(NS(=O)(=O)c4ccc(F)cc4)ccc3O[C@H]2[C@@H](CO)O1)N1CCc2ccccc2C1 | -27 | 0 | 0 | 117* | 88 | 24 | 11 | 1
Cc1ccc(S(=O)(=O)N(C)C[C@@H]2OCCCC[C@H](C)Oc3ccc(NC(=O)Cc4ccccc4)cc3C(=O)N([C@H](C)CO)C[C@@H]2C)cc1 | -76 | -1 | . | 112* | 101* | 30 | -21 | ?
O=C(Nc1nccs1)[C@@H]1[C@@H](CO)[C@@H]2Cn3c(cccc3=O)[C@@H]2N1C(=O)C1CCCC1 | 30 | 3 | . | . | . | . | . | .
Cc1c(C(=O)N(C)C)sc(NC(=O)c2cc(-c3cccnc3)nc3c(C)c(Cl)ccc23)c1C#N | . | . | 0 | . | . | . | . | .
SMILES | Pf Dd2 growth | KDM4C inh | IDH1 mut inh | T cruzi growth-1 | T cruzi growth-2 | T cruzi growth-3 | NIH3T3 tox | 3T3 cytotox 2
C[C@H]1CN([C@@H](C)CO)C(=O)Cc2cc(NC(=O)Nc3ccccc3)ccc2O[C@H]1CN(C)Cc1ccc(Oc2ccccc2)cc1 | -6 | -2 | -1 | 64 | . | . | . | .
O=C(Nc1ccccc1F)N1CCCCN2[C@H](CO)[C@H](c3ccc(-c4cccnc4)cc3)[C@@H]2C1 | 30 | 1 | . | 113* | 105* | 29 | -3 | 11
COc1ccc(S(=O)(=O)N(C)C[C@H]2OCCCC[C@@H](C)Oc3ccc(NS(=O)(=O)c4ccccc4)cc3C(=O)N([C@H](C)CO)C[C@H]2C)cc1 | . | -1 | . | 115* | 108* | 64 | 7 | -3
C[C@@H]1CCCCO[C@@H](CN(C)CC2CC2)[C@H](C)CN([C@@H](C)CO)C(=O)c2cc(NC(=O)Nc3ccc(C(F)(F)F)cc3)ccc2O1 | -56 | -1 | . | 26 | . | . | . | .
C[C@H](CO)N1C[C@H](C)[C@H](CN(C)Cc2ccc(C(F)(F)F)cc2)Oc2c(NC(=O)c3ccncc3)cccc2C1=O | -13 | -1 | 0 | ? | 91 | 92 | 20 | 19
COc1ccc(S(=O)(=O)N(C)C[C@@H]2Oc3ncc(C#Cc4ccc(C(F)(F)F)cc4)cc3C(=O)N([C@H](C)CO)C[C@@H]2C)cc1 | -74 | -6 | 0 | 16 | . | . | . | .
Cc1ccc(OCC(=O)Nc2ccc(C)cc2[N+](=O)[O-])c(C)c1 | . | . | 0 | . | . | . | . | .

Source: PubChem BioAssay
